Bioassay records deposited in PubChem BioAssay by Sanford-Burnham Center for Chemical Genomics.
Rev-erbA mod = modulates human Rev-erb alpha binding to DNA. Rev-erbα–FITC-DNA binding, fluorescence polarization, 90 min. hit rate 0.79% among 370,000. activity, % at 10 µM;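 active = activity above about 14%, limit read from the data; passing the limit was not always enough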
Target sequence (P20393 whole entry, looked up): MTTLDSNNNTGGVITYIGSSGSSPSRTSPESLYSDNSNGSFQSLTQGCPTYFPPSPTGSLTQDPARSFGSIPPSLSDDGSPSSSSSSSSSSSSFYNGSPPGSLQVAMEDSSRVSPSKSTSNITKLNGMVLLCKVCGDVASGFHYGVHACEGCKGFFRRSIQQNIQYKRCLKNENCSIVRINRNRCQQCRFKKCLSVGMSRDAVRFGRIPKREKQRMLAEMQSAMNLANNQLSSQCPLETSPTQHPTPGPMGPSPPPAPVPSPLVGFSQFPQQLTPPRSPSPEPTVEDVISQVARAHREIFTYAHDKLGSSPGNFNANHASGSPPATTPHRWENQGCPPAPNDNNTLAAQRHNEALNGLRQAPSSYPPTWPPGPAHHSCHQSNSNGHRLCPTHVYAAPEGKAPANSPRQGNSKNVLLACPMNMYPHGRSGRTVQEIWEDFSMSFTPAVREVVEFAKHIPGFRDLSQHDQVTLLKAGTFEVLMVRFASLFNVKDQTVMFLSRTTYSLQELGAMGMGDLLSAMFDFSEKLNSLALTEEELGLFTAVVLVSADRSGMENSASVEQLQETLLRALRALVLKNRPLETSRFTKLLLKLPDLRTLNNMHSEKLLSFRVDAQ
CSN deneddyl inh = inhibitors of human CSN-mediated cullin deneddylation | Q92905 | Purified CSN, SCF-Nedd8-OG deneddylation, fluorescence polarization | inhibition, % at 12.5 µM | hit rate 0.38% among 360,000;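 active = pattern-corrected inhibition above about 35%, with an unprinted fluorescence ratio check between 0.5 and 1.5, limit read from the data, passing the limit was not always enough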
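Assay system: Purified human Csn5 enzyme expressed in HEK293T cells | Amount: Enzyme 0.24 nM | Measured by: Fluorescence polarization readout | Medium: Tris/NaCl/DTT buffer, pH 7.5 | Compound dosing: One concentration, 12.5 µM, 0.25% DMSO | Times: 90 min incubation of compound, enzyme and substrate at room temperature | Control set: no-enzyme wells high, enzyme-with-substrate wells low | Read-out: % inhibition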
HNF4A DNA FP = change in binding of human HNF4 alpha to DNA. HNF4a-FITC DNA binding, fluorescence polarization, 1 h. activity change, % at 10 µM. hit rate 0.3% among 360,000. AID 1224865; in the data active = activity change above about 30%, passing the limit was not always enough
aDG glyco act = increases alpha dystroglycan glycosylation | Pro5-aDG cells, alpha-DG glycosylation AlphaScreen (IIH6); 0% Pro5, 100% B10-LARGE cell signal | activation, % at 10 µM | hit rate 0.22% among 360,000 | AID 624168;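 active = activation of at least 8% versus controls, or a plate z-score of at least 8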;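 note: Pro5 are CHO cells carrying HIG-tagged alpha-DG that lacks glycosylation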
Rev-erbA confirm = Rev-erb alpha (human) modulation, hit confirmation. Rev-erb alpha FITC-DNA binding, fluorescence polarization, 90 min. hit rate 61% among 3,000. AID 1259319. activation, % at 25 µM. shares compounds with Rev-erbA mod;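 active = activation at or above a set limit, or at least 3 SD above the negative control mean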
RORg counter = counter-screen for Rev-erb alpha modulators: RORgamma DNA binding; purified RORgamma protein-FITC-DNA binding, fluorescence polarization; hit rate 8% among 910; AID 1259320; IC50, µM; shares compounds with Rev-erbA mod;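 active = Compounds whose fitted half-maximal concentration for disrupting protein-DNA binding is below 10 micromolar; the record names Rev-erb in its text, so the target is in doubt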
Numbers stand for hits; ! = not confirmed by another sample. A selection: hits, their analogues and other compounds. The true share with any hit is near 1.5%.

`Cc1nc2c(c(=O)c3ccccc3n2C)c(=O)n1-c1ccc(F)cc1` gave Rev-erbA mod inactive, CSN deneddyl inh inactive, HNF4A DNA FP inactive and aDG glyco act inactive.
Screening CCOC(=O)N1CCN(c2nc(-c3cccs3)cc(C(F)(F)F)n2)CC1 returned Rev-erbA mod 22.5, CSN deneddyl inh inactive, HNF4A DNA FP inactive, aDG glyco act inactive and Rev-erbA confirm inactive.
CCOC(=O)N1CCc2c(sc3c2C(=O)NC(c2ccccc2)N3)C1 (stereo not drawn) was read as CSN deneddyl inh inactive, HNF4A DNA FP inactive and aDG glyco act inactive.
Screening COc1ccc(OC)c(Nc2nc(-c3ccccc3O)nc3ccccc23)c1 returned Rev-erbA mod 326.9, CSN deneddyl inh inactive, HNF4A DNA FP inactive, aDG glyco act inactive, Rev-erbA confirm 224.0 and RORg counter inactive.
Screening O=C(O)CSc1nc2ccc(Cl)cc2[nH]1 returned Rev-erbA mod inactive, CSN deneddyl inh inactive, HNF4A DNA FP inactive and aDG glyco act inactive.
For Cc1cc(-c2cccc([N+](=O)[O-])c2)nc2ccc3ccccc3c12 the results were Rev-erbA mod 37.7, CSN deneddyl inh inactive, HNF4A DNA FP inactive, aDG glyco act inactive, Rev-erbA confirm 42.4 and RORg counter inactive.
O=C1CCCC2=C1C1(CCCC1)N=C(Nc1nc3ccccc3o1)N2 was read as Rev-erbA mod 21!, CSN deneddyl inh inactive, HNF4A DNA FP inactive, aDG glyco act inactive and Rev-erbA confirm inactive.
For C=CCN1C(=O)[C@@H](CC(=O)NCc2cccs2)[C@]2(C(=O)OC)CCCCC=C12 the results were Rev-erbA mod inactive.
O=C(CC1C=CCC1)OCCN1CCN(C2CN(Cc3cn(Cc4ccccc4Cl)nn3)S(=O)(=O)C2)CC1 (stereo not drawn) was read as Rev-erbA mod inactive.
COc1ccccc1NC(=O)c1sc(NC(=O)c2ccco2)c(C#N)c1C was read as Rev-erbA mod 103.6, CSN deneddyl inh inactive, HNF4A DNA FP inactive, aDG glyco act inactive, Rev-erbA confirm 46.5 and RORg counter inactive.
For CCN1CCN(c2ccc(S(=O)(=O)N3CCCCC3)cc2NC(=O)/C=C/c2ccc(OC(F)F)cc2)CC1 the results were Rev-erbA mod inactive, CSN deneddyl inh inactive, HNF4A DNA FP inactive and aDG glyco act inactive.
Screening CCOC(=O)CSc1nc(C2CC2)cc(-c2ccc(F)cc2)c1C#N returned CSN deneddyl inh inactive, HNF4A DNA FP inactive and aDG glyco act inactive.
`COC(=O)C1CN(Cc2ccc(F)cc2)CCS(=O)(=O)N1Cc1ccc(C)cc1` (stereo not drawn) gave Rev-erbA mod inactive.
Screening CN(CCO)c1cccc2c1S(=O)(=O)N(Cc1cn(Cc3cccc(F)c3)nn1)Cc1ccccc1O2 returned Rev-erbA mod inactive.
Screening COC(=O)c1cccc(Cn2ccc3ccc(-c4ccc5ccn(Cc6cccc(C(=O)OC)c6)c5c4)cc32)c1 returned Rev-erbA mod 51.1 and Rev-erbA confirm inactive.
For Cn1c(C(=O)NCc2cccs2)cc2c(=O)n(C)c3ccccc3c21 the results were Rev-erbA mod 33.2, CSN deneddyl inh inactive, HNF4A DNA FP inactive, aDG glyco act inactive and Rev-erbA confirm 18.0.
For N#Cc1cccc(Cn2ccc3ccc(-c4ccc5ccn(Cc6cccc(C#N)c6)c5c4)cc32)c1 the results were Rev-erbA mod 58.9, Rev-erbA confirm 37.5 and RORg counter 2.54.
COC(=O)[C@H](C(C)C)N1Cc2nnn(Cc3ccc(C)cc3)c2-c2ccccc2S1(=O)=O was read as Rev-erbA mod inactive.
`CCN(CC)C(=O)CC[C@H]1CC[C@]2(CCCN(C(=O)c3ccc4ccccc4n3)C2)O1` gave Rev-erbA mod inactive.
`CN(C)c1ccc(N=Nc2ccccc2C(=O)OCC(=O)NC2CCCC2)cc1` gave Rev-erbA mod inactive, CSN deneddyl inh inactive, HNF4A DNA FP inactive and aDG glyco act inactive.
CC(C)[C@@H](CO)N1Cc2nnn(Cc3ccccc3)c2-c2ccccc2S1(=O)=O was read as Rev-erbA mod inactive.
Fc1ccc2nc(Nc3nc4cc5c(cc4s3)OCCO5)sc2c1 was read as Rev-erbA mod 32.0, CSN deneddyl inh inactive, HNF4A DNA FP inactive, aDG glyco act inactive, Rev-erbA confirm 39.4 and RORg counter inactive.
Screening CC(=O)c1ccc(N2CCN(S(=O)(=O)c3cc(-c4cc(C)no4)ccc3C(C)C)CC2)cc1 returned Rev-erbA mod 26, CSN deneddyl inh inactive, HNF4A DNA FP inactive, aDG glyco act inactive and Rev-erbA confirm 22.
For Cc1c(C(=O)Nc2ccc(Cl)cc2)c2ccccn2c1C(=O)c1ccccc1 the results were Rev-erbA mod 43.3, CSN deneddyl inh inactive, HNF4A DNA FP inactive, aDG glyco act inactive and Rev-erbA confirm 18.1.
For O=C(Nc1ccccc1)c1cccc(-c2nnc(-c3ccccc3)o2)c1 the results were Rev-erbA mod 30.4, CSN deneddyl inh inactive, HNF4A DNA FP inactive, aDG glyco act inactive and Rev-erbA confirm inactive.
For Cc1ccc(NP(=O)(c2ccc(N(C)C)cc2NC(=O)c2cccs2)N2CCOCC2)cc1 (stereo not drawn) the results were Rev-erbA mod 24, CSN deneddyl inh inactive, HNF4A DNA FP inactive, aDG glyco act inactive and Rev-erbA confirm inactive.
Screening CN(C)c1ccc(N=Nc2ccccc2C(=O)OCC(=O)NCC2CCCCC2)cc1 returned Rev-erbA mod 28.6, CSN deneddyl inh inactive, HNF4A DNA FP inactive, aDG glyco act inactive, Rev-erbA confirm 35.9 and RORg counter inactive.
`Fc1ccc2nc(Nc3nc4c(F)cc(F)cc4s3)sc2c1` gave Rev-erbA mod 53.0, CSN deneddyl inh inactive, HNF4A DNA FP inactive, aDG glyco act inactive, Rev-erbA confirm 41.3 and RORg counter inactive.
Screening COc1ccc(NC(=O)CCCn2cc([N+](=O)[O-])cn2)cc1 returned Rev-erbA mod 25.7, CSN deneddyl inh inactive, HNF4A DNA FP inactive, aDG glyco act inactive and Rev-erbA confirm inactive.
Screening COc1ccc(-c2nnc(SCC(=O)Nc3ccc(S(=O)(=O)Nc4cc(C)nc(C)n4)cc3)n2-c2ccc(OC)cc2)cc1 returned Rev-erbA mod inactive.
For COc1cc(OC)cc(-c2c(Sc3ccccc3)c3cc(-c4ccc(OC)c(F)c4)ccc3n2C)c1 the results were Rev-erbA mod 20.6, CSN deneddyl inh inactive, HNF4A DNA FP inactive, aDG glyco act inactive, Rev-erbA confirm 36.7 and RORg counter inactive.
CN1CCN(C2=CC3=CC(=C(C#N)C#N)CCC3CC2)CC1 (stereo not drawn) was read as CSN deneddyl inh inactive, HNF4A DNA FP inactive and aDG glyco act inactive.
Screening O=C1c2cccc3c(N4CCCCC4)ccc(c23)C(=O)N1c1cccc(O)c1 returned Rev-erbA mod 60.8, CSN deneddyl inh inactive, HNF4A DNA FP inactive, aDG glyco act inactive, Rev-erbA confirm 62.1 and RORg counter inactive.
